The text below walks through data of ChEMBL document CHEMBL2016533, “Paviosides A-H, eight new oleane type saponins from Aesculus pavia with cytotoxic activity” (Bioorg Med Chem, 2012).

Test [1] concerns WEHI-164. The test is described as follows: Cytotoxicity against mouse WEHI164 cells after 72 hrs by MTT assay. Conditions: WEHI-164, 72 h. Format: functional, cell-based. The procedure, abridged:
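WEHI 164 murine fibrosarcoma cells are kept adherent (DMEM, 10% heat-inactivated FBS, 25 mM HEPES), then plated and allowed 2 h to adhere (37 °C, 5% CO2). Medium is refreshed, 1.2 v/v serial dilutions are added, and cells incubate 72 h. MTT (5 mg/mL) is added for 3 h, then solubilized in 50% DMF/20% SDS, pH 4.5. % dead cells = 100 − (OD treated/OD control)×100.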
For orientation: Formazan colour is commonly taken as a measure of viable cells.

In test [2] the test system is J774. Put plainly: Cytotoxicity against mouse J774 cells after 72 hrs by MTT assay. Type of test: functional, cell-based. As to conditions: J774, 72 h. The procedure, abridged: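 J774 murine monocyte/macrophage cells are kept in suspension in stirred bottles (37 °C, DMEM, 10% FBS, 25 mM HEPES, 2 mM glutamine), then plated and allowed 2 h to adhere (37 °C, 5% CO2). Medium is refreshed, 1.2 v/v serial dilutions are added, and cells incubate 72 h. MTT (5 mg/mL) is added for 3 h, then solubilized in 50% DMF/20% SDS, pH 4.5. % dead cells = 100 − (OD treated/OD control)×100.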

≈ marks a conversion by molar mass, not a printed value.

One may read the IC50 as the midpoint of a concentration-inhibition curve. The low end stands for inhibition by little substance, the high end for a need for much substance.

As to `C/C=C(\C)C(=O)O[C@H]1[C@H](OC(C)=O)[C@]2(CO)[C@H](O)C[C@]3(C)C(=CC[C@@H]4[C@@]5(C)CC[C@H](O[C@@H]6O[C@H](C(=O)O)[C@@H](O[C@@H]7O[C@H](CO)[C@@H](O)[C@H](O)[C@H]7O)[C@H](O)[C@H]6O[C@@H]6OC[C@@H](O)[C@H](O)[C@H]6O)C(C)(C)[C@@H]5CC[C@]43C)[C@@H]2CC1(C)C` [PAVIOSIDEA], the results for the IC50 in test [1] and in test [2] were 4.8 µg/mL (≈ 4.42 µM) and 5.7 µg/mL (≈ 5.25 µM), respectively.

Take `C/C=C(/C)C(=O)O[C@H]1[C@H](OC(C)=O)[C@]2(CO)[C@H](O)C[C@]3(C)C(=CC[C@@H]4[C@@]5(C)CC[C@H](O[C@@H]6O[C@H](C(=O)O)[C@@H](O[C@@H]7O[C@H](CO)[C@@H](O)[C@H](O)[C@H]7O)[C@H](O)[C@H]6O[C@@H]6OC[C@@H](O)[C@H](O)[C@H]6O)C(C)(C)[C@@H]5CC[C@]43C)[C@@H]2CC1(C)C` [PAVIOSIDEB]: the IC50 in test [1] amounted to 4.9 µg/mL (≈ 4.52 µM); in test [2] it was 5.1 µg/mL (≈ 4.7 µM).

Regarding `C/C=C(\C)C(=O)O[C@H]1[C@H](OC(C)=O)[C@]2(CO)[C@H](O)C[C@]3(C)C(=CC[C@@H]4[C@@]5(C)CC[C@H](O[C@@H]6O[C@H](C(=O)O)[C@@H](O[C@@H]7O[C@H](CO)[C@H](O)[C@H](O)[C@H]7O)[C@H](O)[C@H]6O[C@@H]6OC[C@@H](O)[C@H](O)[C@H]6O)C(C)(C)[C@@H]5CC[C@]43C)[C@@H]2CC1(C)C` [PAVIOSIDEC], the IC50 in test [1] was determined as 6.5 µg/mL (≈ 5.99 µM); in test [2], 5.7 µg/mL (≈ 5.25 µM).

As for `C/C=C(/C)C(=O)O[C@H]1[C@H](OC(C)=O)[C@]2(CO)[C@H](O)C[C@]3(C)C(=CC[C@@H]4[C@@]5(C)CC[C@H](O[C@@H]6O[C@H](C(=O)O)[C@@H](O[C@@H]7O[C@H](CO)[C@H](O)[C@H](O)[C@H]7O)[C@H](O)[C@H]6O[C@@H]6OC[C@@H](O)[C@H](O)[C@H]6O)C(C)(C)[C@@H]5CC[C@]43C)[C@@H]2CC1(C)C` [PAVIOSIDED], the IC50 in test [1] was found to be 7.1 µg/mL (≈ 6.54 µM); in test [2] it was 6.6 µg/mL (≈ 6.08 µM).

For `C/C=C(\C)C(=O)O[C@H]1[C@H](OC(C)=O)[C@]2(CO)[C@H](O)C[C@]3(C)C(=CC[C@@H]4[C@@]5(C)CC[C@H](O[C@@H]6O[C@H](C(=O)O)[C@@H](O[C@@H]7OC[C@@H](O)[C@H](O)[C@H]7O)[C@H](O)[C@H]6O[C@@H]6OC[C@@H](O)[C@H](O)[C@H]6O)C(C)(C)[C@@H]5CC[C@]43C)[C@@H]2CC1(C)C` [PAVIOSIDEE], the results for the IC50 in test [1] and in test [2] were 2.1 µg/mL (≈ 1.99 µM) and 2.9 µg/mL (≈ 2.75 µM), respectively.

`C/C=C(/C)C(=O)O[C@H]1[C@H](OC(C)=O)[C@]2(CO)[C@H](O)C[C@]3(C)C(=CC[C@@H]4[C@@]5(C)CC[C@H](O[C@@H]6O[C@H](C(=O)O)[C@@H](O[C@@H]7OC[C@@H](O)[C@H](O)[C@H]7O)[C@H](O)[C@H]6O[C@@H]6OC[C@@H](O)[C@H](O)[C@H]6O)C(C)(C)[C@@H]5CC[C@]43C)[C@@H]2CC1(C)C` [PAVIOSIDEF]: the values for the IC50 in test [1] and in test [2] were 2.3 µg/mL (≈ 2.18 µM) and 2.8 µg/mL (≈ 2.65 µM), respectively.

In the case of `C/C=C(\C)C(=O)O[C@H]1[C@H](OC(C)=O)[C@]2(CO)[C@H](O)C[C@]3(C)C(=CC[C@@H]4[C@@]5(C)CC[C@H](O[C@@H]6O[C@H](C(=O)O)[C@@H](O[C@@H]7OC[C@@H](O)[C@H](O)[C@H]7O)[C@H](O)[C@H]6O[C@@H]6OC[C@@H](O)[C@H](O)[C@H]6O)[C@](C)(CO)[C@@H]5CC[C@]43C)[C@@H]2CC1(C)C` [PAVIOSIDEG], the figures for the IC50 in test [1] and in test [2] were 3.5 µg/mL (≈ 3.27 µM) and 3.6 µg/mL (≈ 3.36 µM), respectively.

As to `C/C=C(/C)C(=O)O[C@H]1[C@H](OC(C)=O)[C@]2(CO)[C@H](O)C[C@]3(C)C(=CC[C@@H]4[C@@]5(C)CC[C@H](O[C@@H]6O[C@H](C(=O)O)[C@@H](O[C@@H]7OC[C@@H](O)[C@H](O)[C@H]7O)[C@H](O)[C@H]6O[C@@H]6OC[C@@H](O)[C@H](O)[C@H]6O)[C@](C)(CO)[C@@H]5CC[C@]43C)[C@@H]2CC1(C)C` [PAVIOSIDEH], the IC50 came out at 3.2 µg/mL (≈ 2.99 µM) in test [1] and 3.5 µg/mL (≈ 3.27 µM) in test [2].
